High-throughput results (PubChem BioAssay)
EBNA-1 inh: EBNA-1 DNA-binding inhibitors, primary screen, biochemical, fluorescence polarization; 0.34% of 300,000 active; AID 1950, 2009; inhibition, % at 14.8 µM; in the data active means inhibition above about 28%
ZTA counter: counter-screen for EBNA-1 inhibitors: inhibitors of Epstein-Barr virus ZTA | ZTA-DNA binding, fluorescence polarization | 0.15% of 320,000 active | AID 2234 | inhibition, % at 11 µM; in the data active means inhibition above about 33%
PP5 primary: PP5 phosphatase inhibitors, primary screen, biochemical, fluorescence; Serine/threonine-protein phosphatase 5 (Homo sapiens), P53041; purified PP5c, OMFP substrate fluorescence; inhibition, % at 6.7 µM; 0.18% of 320,000 active;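 active means inhibition above the campaign's mean inhibition across all tested compounds plus 3 SD, cut at about 9.5% in these data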;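 further: 0% = DMSO only and 100% = 100 µM cantharidin control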
Target sequence (P53041 whole entry, looked up): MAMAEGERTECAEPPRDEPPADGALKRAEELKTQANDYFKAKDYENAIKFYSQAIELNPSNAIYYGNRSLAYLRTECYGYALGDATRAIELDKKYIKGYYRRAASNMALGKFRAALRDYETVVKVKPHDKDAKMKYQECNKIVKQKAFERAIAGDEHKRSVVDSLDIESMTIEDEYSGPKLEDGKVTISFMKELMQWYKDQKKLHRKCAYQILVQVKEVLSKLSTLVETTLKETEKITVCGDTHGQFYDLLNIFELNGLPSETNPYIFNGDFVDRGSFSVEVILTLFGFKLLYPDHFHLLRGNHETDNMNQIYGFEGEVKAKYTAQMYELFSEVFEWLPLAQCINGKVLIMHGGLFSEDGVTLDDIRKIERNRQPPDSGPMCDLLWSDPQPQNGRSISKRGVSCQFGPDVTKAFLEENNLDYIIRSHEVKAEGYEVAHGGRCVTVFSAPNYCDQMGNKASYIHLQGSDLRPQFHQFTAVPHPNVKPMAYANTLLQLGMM
HCV core dimer: inhibitors of HCV core protein dimerization, primary screen, biochemical, TR-FRET, high-throughput | TR-FRET GST/Flag-core106 dimerization, 1536-well | inhibition, % at 5 µM | 0.33% of 300,000 active;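 active means inhibition above the mean of all tested compounds plus 3 SD, set per screening campaign, cut at about 45% in these data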
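Assay system: tagged HCV core106 pair (GST and Flag); medium: KF-containing HEPES buffer, pH 7.45, DTT, CHAPS, BSA; also added: Eu donor and XL665 acceptor anti-tag antibodies; dosing: 5 µM single dose; timing: compound-protein-antibody incubation 4 h at 22.5 °C; signal: TR-FRET 671 and 617 nm emission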
PP1 inh: PP1-alpha phosphatase inhibitors, primary screen, counter-screen for PP5 inhibitor project, biochemical, fluorescence, OMFP substrate, single point; AID 2235, 2010; inhibition, % at 6.7 µM; 0.9% of 320,000 active; Serine/threonine-protein phosphatase PP1-alpha catalytic subunit (Homo sapiens), P62136; purified PP1alpha;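 active means inhibition above the mean inhibition of all tested compounds plus 3 SD, computed separately for each screening campaign, cut at about 15% in these data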
PP1 confirm: PP1 phosphatase inhibitors, confirmation, biochemical, fluorescence, OMFP substrate, triplicate; shares compounds with PP1 inh; purified PP1alpha; AID 2358, 2010; inhibition, % at 6.7 µM; 52% of 1,900 active;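 active means mean PP1 inhibition above a set limit taken from the earlier primary screen, cut at about 15% in these data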
PP5 inh counter: PP5 phosphatase inhibition by PP1 hits, confirmation, counter-screen for PP1 inhibitor project, biochemical, fluorescence, triplicate; 4% of 1,900 active; inhibition, % at 6.7 µM; AID 2360, 2010; shares compounds with PP1 inh; purified PP5c, OMFP fluorescence;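 active means mean PP5 inhibition over triplicate wells above about 9.5% taken from the earlier PP1 screen, limit read from the data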
* = called active by the depositor. Hits are enriched below; roughly 1.7% of the tested compounds scored in any of these assays.

For O=C(Nc1nc(-c2ccccn2)cs1)c1ccc(Cl)s1 the results were EBNA-1 inh -0.9, ZTA counter -10.2, PP5 primary 6.2, HCV core dimer -9.0, PP1 inh 30.6*, PP1 confirm 29.2* and PP5 inh counter 3.5.
For CCOc1ccccc1N(CC(=O)NC1CCCC1)S(=O)(=O)c1ccc(C)cc1 the results were EBNA-1 inh -2.8, ZTA counter -3.2, PP5 primary 0.2, HCV core dimer -0.6 and PP1 inh -1.4.
`CCOC(=O)C1(C)C=C(Nc2ccccc2)C(=O)N1c1ccccc1` (stereo not given) gave EBNA-1 inh -9.1, ZTA counter 2.8, PP5 primary 0.9, HCV core dimer 3.4, PP1 inh 29.1*, PP1 confirm 0.8 and PP5 inh counter -2.4.
CC(NC(=O)C1CCN(S(=O)(=O)c2cc([N+](=O)[O-])ccc2Cl)CC1)c1ccccc1 (stereo not given) was read as EBNA-1 inh -4.3, ZTA counter -11.7, PP5 primary 0.7, HCV core dimer 5.3 and PP1 inh 0.9.
Screening S=c1[nH]nc(-c2cc(-c3ccccc3)n[nH]2)n1/N=C/C=C/c1ccccc1 returned EBNA-1 inh 6.1, ZTA counter 20.8, PP5 primary 5.2, HCV core dimer 5.2, PP1 inh 22.8*, PP1 confirm 16.9* and PP5 inh counter 0.4.
For COc1c(N2CCN(C(=S)NC3CC4CCC3C4)C(C)C2)c(F)cc2c(=O)c(C(=O)O)cn(C3CC3)c12 (stereo not given) the results were EBNA-1 inh -2.1, ZTA counter 5.1, PP5 primary -1.0, HCV core dimer 20.0, PP1 inh 21.4*, PP1 confirm 38.0* and PP5 inh counter -5.2.
COc1ccc(CCC(=O)Nc2nnc(C(F)(F)F)s2)cc1 was read as EBNA-1 inh 7.2, ZTA counter 3.0, PP5 primary 1.9, HCV core dimer 0.1 and PP1 inh 0.4.
Screening Cn1cccc1C(NC(=O)c1ccccc1)C(Cl)(Cl)Cl (stereo not given) returned EBNA-1 inh -9.6, ZTA counter -12.2, PP5 primary 2.3, HCV core dimer 0.9 and PP1 inh 0.9.
For CCOc1ccc(/C=N/Nc2ccccn2)cc1 the results were EBNA-1 inh 0.5, ZTA counter 8.7, PP5 primary -0.6, HCV core dimer -8.2 and PP1 inh -1.3.
Screening Cc1ccc(-c2nn(-c3ccccc3)cc2C2CC(c3cccs3)=NN2C(=O)CCC(=O)O)cc1 (stereo not given) returned EBNA-1 inh 23.2, ZTA counter 10.4, PP5 primary 2.9, HCV core dimer 27.3, PP1 inh 18.9*, PP1 confirm 10.3 and PP5 inh counter -0.8.
`Cc1ccc(OCCNC(=O)CCNC(=O)c2ccc(Cl)cc2)cc1` gave ZTA counter -1.5, PP5 primary 4.4 and PP1 inh 5.9.
`CCCCOc1ccc(C2C(C(=O)c3ccc(C)o3)=C(O)C(=O)N2Cc2ccco2)cc1` (stereo not given) gave EBNA-1 inh 5.6, ZTA counter 9.4, PP5 primary 2.2, HCV core dimer 36.4, PP1 inh 32.7*, PP1 confirm 30.2* and PP5 inh counter -3.0.
Screening COc1cc(/C=N/NC(=O)c2ccccc2O)ccc1OCC(=O)Nc1ccccc1 returned EBNA-1 inh 0.4, ZTA counter 5.1, PP5 primary 3.3, HCV core dimer 3.4, PP1 inh 18.3*, PP1 confirm 15.6* and PP5 inh counter -8.3.
Screening OCCC1CN(Cc2ccc(Oc3ncccn3)cc2)CCN1C1CCCCC1 (stereo not given) returned EBNA-1 inh 0.2, ZTA counter 0.0, PP5 primary 1.1, HCV core dimer -3.5 and PP1 inh -1.3.
`O=C(/C=C/c1ccco1)NC(=S)Nc1cc(-c2nc3ccccc3s2)ccc1Cl` gave EBNA-1 inh 6.8, ZTA counter 5.8, PP5 primary 1.4, HCV core dimer 30.4 and PP1 inh 1.7.
COc1ccc2cc3c(N)nn(C(=O)Cc4c[nH]c5ccccc45)c3nc2c1 was read as EBNA-1 inh -6.2, ZTA counter -1.7, PP5 primary 5.2, HCV core dimer 9.2, PP1 inh 18.9*, PP1 confirm 17.0* and PP5 inh counter 4.1.
`O=C(NCc1ccco1)c1nc2nc(-c3cccs3)cc(C(F)(F)F)n2n1` gave EBNA-1 inh 4.1, ZTA counter -6.8, PP5 primary -1.9, HCV core dimer 20.3 and PP1 inh 0.6.
Cc1ccccc1Nc1nnc(SCc2nc3ccccc3c(=O)[nH]2)s1 was read as EBNA-1 inh -4.7, ZTA counter -15.8, PP5 primary 0.6, HCV core dimer -0.1, PP1 inh 21.5*, PP1 confirm 2.3 and PP5 inh counter -8.4.
For CC(C)Cn1c(N)c(C(=O)NCC2CCCO2)c2nc3ccccc3nc21 (stereo not given) the results were EBNA-1 inh 5.4, ZTA counter 4.1, PP5 primary 4.8, HCV core dimer -0.9 and PP1 inh 2.3.
For Cc1ccn2c(Nc3ccccc3)c(-c3ccccn3)nc2c1 the results were EBNA-1 inh -11.9, ZTA counter 7.2, PP5 primary 2.2, HCV core dimer -3.7, PP1 inh 30.7*, PP1 confirm 33.0* and PP5 inh counter -0.9.
CC12CCC(=O)C=C1CCC1C2C(O)CC2(C)C1CCC2(O)C(=O)CO (stereo not given) was read as EBNA-1 inh 8.6, ZTA counter 16.9, PP5 primary -3.1, HCV core dimer 9.8 and PP1 inh -1.2.
Screening O=C(O)CCC(CNS(=O)(=O)c1ccccc1)C(F)(F)F (stereo not given) returned EBNA-1 inh 0.4, ZTA counter 0.2, PP5 primary -0.6, HCV core dimer -4.8 and PP1 inh 0.2.
Cc1cccc(NC(=O)CNC(=O)c2sc3ccccc3c2Cl)n1 was read as EBNA-1 inh -1.5, ZTA counter 7.7, PP5 primary -1.5, HCV core dimer 3.7, PP1 inh 22.4*, PP1 confirm 3.5 and PP5 inh counter -3.5.
Screening CCc1nnc(NC(=O)CSc2sc3c(O)cc(=O)[nH]c3c2C#N)s1 returned EBNA-1 inh -8.0, ZTA counter -8.7, PP5 primary 0.3, HCV core dimer -18.8, PP1 inh 18.1*, PP1 confirm 3.1 and PP5 inh counter -3.0.
For O=S(=O)(Nc1ccc(-c2csc(-c3ccccc3)n2)cc1)c1ccc(F)cc1 the results were EBNA-1 inh 4.4, ZTA counter -1.1, PP5 primary 6.0, HCV core dimer 2.5 and PP1 inh 3.1.
